According to ChEMBL document CHEMBL4411261, “Down-Regulation of the Androgen Receptor by G-Quadruplex Ligands Sensitizes Castration-Resistant Prostate Cancer Cells to Enzalutamide” (J Med Chem, 2018):
Calls of active or inactive are those of the source. The calls are words filed in the database; no cut-off is given here.

Experiments:
[1] = tested on: Quadruplex DNA; test: Stabilization of AR G-quadruplex oligonucleotide in human LNCAP cells assessed as reduction in PSA protein level by immunoblotting assay; format: cell-based
Outline: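 Lysate proteins immunoblotted. Vinculin or β-actin used as loading control, peroxidase-linked secondary antibodies, ECL chemiluminescent detection, autoradiography, densitometric scan. Untreated cells received DMSO.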

[2] = tested on: Quadruplex DNA; test: Stabilization of AR G-quadruplex oligonucleotide in human 22Rv1 cells assessed as reduction in AR mRNA expression at IC50 after 6 to 72 hrs by RT-PCR analysis; format: cell-based; conditions: TDE = time-dependent effect
Outline: (§1)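 Transcripts quantified by TaqMan real-time PCR with RNaseP as normalizer; relative quantity versus untreated cells by the 2−ΔΔCt method. Panel genes measured with a 92-gene cancer-mechanism TaqMan array.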

[3] = tested on: CWR22R; test: Synergistic cytotoxicity against human 22Rv1 cells expressing full length androgen receptor H875Y point mutant assessed as combination index for reduction in cell viability measured at ED50 Enzalutamide at 0.001 to 0.1 uM after 72 hrs by MTS assay based Chou and Talay's plot analysis; format: functional
Outline: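 Cells in RPMI-1640 with 10% fetal calf serum were exposed to ligand (0.001−0.1 μM) plus enzalutamide (0.5−50 μM) at a fixed ratio, five concentrations, for 72 h at 37 °C, 5% CO2. Viability read by MTS absorbance at 490 nm after 4 h. Combination index computed at ED50 and ED75 by the Chou–Talalay method.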

[4] = tested on: Quadruplex DNA; test: Stabilization of AR G-quadruplex oligonucleotide in human 22Rv1 cells assessed as reduction in cyclin D1 protein level at IC50 after 48 hrs by Western immunoblot assay; format: cell-based
[5] = tested on: Quadruplex DNA; test: Stabilization of AR G-quadruplex oligonucleotide in human 22Rv1 cells assessed as reduction in AR-FL protein level by immunoblotting assay; format: cell-based
[6] = tested on: Quadruplex DNA; test: Stabilization of AR G-quadruplex oligonucleotide in human PC3 cells assessed as up-regulation of WNT1 mRNA expression at IC50 after 48 hrs by RT-PCR analysis; format: cell-based
Outline: (§2)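 PC-3 cells (RPMI-1640, 10% fetal calf serum) exposed at an equitoxic concentration. Expression of 92 cancer-mechanism genes measured on TaqMan Arrays. Change versus untreated cells computed by 2−ΔΔCt, with RNaseP as normalizer.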

[7] = tested on: PC-3; test: Synergistic cytotoxicity against human PC3 cells assessed as combination index for reduction in cell viability measured at ED50 Enzalutamide at 0.001 to 0.1 uM after 72 hrs by MTS assay based Chou and Talay's plot analysis
[8] = tested on: Quadruplex DNA; test: Stabilization of AR G-quadruplex oligonucleotide in human LNCAP cells assessed as down-regulation of KLK3 mRNA expression at IC50 after 48 hrs by RT-PCR analysis; format: cell-based; outline: as §1
[9] = tested on: Quadruplex DNA; test: Stabilization of AR G-quadruplex oligonucleotide in human 22Rv1 cells assessed as reduction in AR-VS protein level at IC50 after 48 hrs by Western immunoblot assay; format: cell-based
[10] = tested on: PNT1A; test: Cytotoxicity against human PNT1A cells assessed as reduction in cell viability after 48 hrs by MTS assay; format: cell-based
Outline: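 Cells kept in RPMI-1640 with 10% fetal calf serum, 37 °C, 5% CO2. Seeded, after 24 h treated with 0.0001, 0.001, 0.01, 0.1, 1 and 10 μM compound (DMSO stocks freshly diluted in medium) for 48 h. MTS added 4 h, absorbance 490 nm; IC50 from curves of % viability inhibition versus DMSO-treated cells against log concentration.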

[11] = tested on: Quadruplex DNA; test: Stabilization of AR G-quadruplex oligonucleotide in human DU145 cells assessed as up-regulation of WNT1 mRNA expression at IC50 after 48 hrs by RT-PCR analysis; format: cell-based; outline: as §1
[12] = tested on: PC-3; test: Effect on JUN mRNA expression in human PC3 cells at IC50 after 48 hrs by RT-PCR analysis; format: functional, cell-based; outline: as §1
[13] = tested on: Quadruplex DNA; test: Stabilization of AR3 G-quadruplex oligonucleotide (unknown origin) assessed as melting temperature at 16 uM after 16 hrs in presence of 100 mM K+ by CD spectra analysis (reference value: 78.8 +/- 1.7 degreeC); format: nucleic-acid assay
[14] = tested on: Quadruplex DNA; test: Stabilization of AR G-quadruplex oligonucleotide in human LNCAP cells assessed as down-regulation of KLK3 mRNA expression at IC50 after 72 hrs by RT-PCR analysis; format: cell-based
Outline: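 Cells grown in RPMI-1640 with 10% fetal calf serum, 37 °C, 5% CO2, treated at an equitoxic concentration. Transcripts quantified by TaqMan real-time RT-PCR, normalized to RNaseP, expressed as relative quantity versus untreated cells (calibrator) by the 2−ΔΔCt method.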

[15] = tested on: PC-3; test: Synergistic cytotoxicity against human PC3 cells assessed as combination index for reduction in cell viability measured at ED75 Enzalutamide at 0.001 to 0.1 uM after 72 hrs by MTS assay based Chou and Talay's plot analysis
[16] = tested on: Quadruplex DNA; test: Stabilization of AR G-quadruplex oligonucleotide in human 22Rv1 cells assessed as up-regulation of BAX mRNA expression at IC50 after 48 hrs by RT-PCR analysis; format: cell-based; outline: as §1
[17] = tested on: CWR22R; test: Effect on c-MYC mRNA expression in human 22Rv1 cells at IC50 after 48 hrs by RT-PCR analysis; format: functional, cell-based; outline: as §1
[18] = Binding affinity to 5'-Biotinylated-AGTGAGAGTGAGAGAGAGAGTGAGAGTGAGAGTGA ssDNA (unknown origin) by SPR analysis
Outline: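 SPR on streptavidin chip; 5′-biotinylated oligo folded by heating 95 °C 5 min in 10 mM lithium cacodylate, 150 mM KCl, then immobilized at 30 nM to about 600 RU; empty reference cell. Compound 0.7−400 nM in HEPES-KCl (pH 7.4, 0.15 M KCl, 3 mM EDTA) at 40 °C, 40 μL/min, 260 s contact, 600 s dissociation; glycine pH 2.0 regeneration; steady-state affinity fit; at least two independent runs.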

[19] = tested on: Quadruplex DNA; test: Stabilization of AR G-quadruplex oligonucleotide in human PC3 cells assessed as down-regulation of BAX mRNA expression at IC50 after 48 hrs by RT-PCR analysis; format: cell-based; outline: as §2
[20] = tested on: PC-3; test: Synergistic cytotoxicity against human PC3 cells assessed as ED75 for Enzalutamide at 0.001 to 0.1 uM after 72 hrs by MTS assay
[21] = tested on: Quadruplex DNA; test: Stabilization of AR G-quadruplex oligonucleotide in human DU145 cells assessed as down-regulation of MAX mRNA expression at IC50 after 48 hrs by RT-PCR analysis; format: cell-based; outline: as §1
[22] = tested on: Quadruplex DNA; test: Stabilization of AR G-quadruplex oligonucleotide in human 22Rv1 cells assessed as reduction in basal AKT1 levels at IC50 after 48 hrs by Western immunoblot assay; format: cell-based
[23] = tested on: Quadruplex DNA; test: Stabilization of AR G-quadruplex oligonucleotide in human 22Rv1 cells assessed as regulation of PTEN mRNA expression at IC50 after 48 hrs by RT-PCR analysis; format: cell-based; outline: as §1
[24] = tested on: Quadruplex DNA; test: Stabilization of AR G-quadruplex oligonucleotide in human 22Rv1 cells assessed as down-regulation of CCNE1 mRNA expression at IC50 after 48 hrs by RT-PCR analysis; format: cell-based; outline: as §1

## CN(C)CCCn1c(=O)c2ccc3c(=O)n(CCCN(C)C)c(=O)c4c5[nH]c6ccccc6[nH]c5c(c1=O)c2c34.Cl.Cl
[1]
  Activity: Active
[2]
  Activity: Tde
[3]
  CI: <1
[4]
  Activity: Active
[5]
  Activity: Active
[6]
  Activity: Active
[7]
  CI: >1
[8]
  Activity: Active
[9]
  Activity: Active
[10]
  IC50: 280 nM
[11]
  Activity: Active
[12]
  Activity: inactive
[13]
  Tm: > 90 °C
[14]
  Activity: inactive
[15]
  CI: >1
[16]
  Activity: Active
[17]
  Activity: inactive
[18]
  Kd: 196 nM
[19]
  Activity: Active
[20]
  ED75: 21100 nM
[21]
  Activity: Active
[22]
  Activity: Active
[23]
  Activity: Active
[24]
  Activity: Active
